B1: Osa-1-4 twister ribozyme (parent)
chain: CCGCCUAACACUGCCAAUGCCGGUCCCAAGCCCGGAUAAAAGUGGAGGGGGCGG

Variants of: B1
Experiment: self-cleavage, relative activity (ratio to wild type); higher = more cleavage; co-transcriptional
How it was run: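 The 48 positions downstream of the cleavage site in a DNA template for a 54-nucleotide Oryza sativa twister ribozyme carried 97 % wild-type base and 1 % of each other base. After in vitro transcription (2 h, 37 °C) with co-transcriptional self-cleavage, the RNA was reverse-transcribed with a template-switching oligonucleotide, PCR-amplified and deep-sequenced. Relative activity is the fraction cleaved, judged by reads with or without upstream sequence and normalised to wild type.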

CCGCCUAACACUACCAAUGCCGGGCCCAAGCCCGGAUAAAAGUGGAGGGGGCGG and CCGCCUAACACUCCCAAUGCCGGUCCCAAACCCGGAUAAAAGUGGAGGGGGCGG are the same in self-cleavage: 0.01 for the first, 0.01 for the second.

Going from CCGCCUAACACUCCCAAUGCCGGUCCCAACCCCGGAUAAAAGUGGAGGGGGCGG to CCGCCUAACACUCCCAAUGCCGGUCCCAAUCCCGGAUAAAAGUGGAGGGGGCGG, the self-cleavage falls from 0.02 to 0.01.

Compared with CCGCCUAACACGGCCAAUGCCGGUCCCAAGCCCGGAUAAAAGUGGAGGGGGCGG, CCGCCUAACACGGCCAAUGCCGGUCCCAAGCCCGGAAAAAAGUGGAGGGGGCGG is higher in self-cleavage: 0.55 for the first, 0.6 for the second.

Compared with CCGCCUAACACGGCCAAUGCCGGUCCCAAGCCCGGAGAAAAGUGGAGGGGGCGG, CCGCCUAACACGGCCAAUGCCGGUCCCAAGCCCGGACAAAAGUGGAGGGGGCGG is higher in self-cleavage: 0.52 for the first, 0.55 for the second.

Compared with CCGCCUAACACCACCAAUGCCGGUCCCAAGCCCGGAUAAAAGUGGAGGGGGCGG, CCGCCUAACACGACCAAUGCCGGUCCCAAGCCCGGAUAAAAGUGGAGGGGGCGG is higher in self-cleavage: 0.04 for the first, 0.09 for the second.

Compared with CCGCCUAACACAACCAAUGCCGGUCCCAAGCCCGGAUAAAAGUGGAGGGGGCGG, CCGCCUAACACUCCCAAUGCCAGUCCCAAGCCCGGAUAAAAGUGGAGGGGGCGG is lower in self-cleavage: 0.07 for the first, 0.03 for the second.

First: CCGCCUAACACUCCCAAUGCCUGUCCCAAGCCCGGAUAAAAGUGGAGGGGGCGG
Second: CCGCCUAACACUCCCAAUGCCCGUCCCAAGCCCGGAUAAAAGUGGAGGGGGCGG
The self-cleavage of the first is higher: 0.02 for the first, 0.01 for the second.

First: CCGCCUAACACUACCAAUGCCGAUCCCAAGCCCGGAUAAAAGUGGAGGGGGCGG
Second: CCGCCUAACACUACCAAUGCCGCUCCCAAGCCCGGAUAAAAGUGGAGGGGGCGG
The self-cleavage of the first is higher: 0.04 for the first, 0.02 for the second.

Compared with CCGCCUAACACUACCAAUGCCGUUCCCAAGCCCGGAUAAAAGUGGAGGGGGCGG, CCGCCUAACACUACCAAUACCGGUCCCAAGCCCGGAUAAAAGUGGAGGGGGCGG is higher in self-cleavage: 0.02 for the first, 0.08 for the second.

Going from CCGCCUAACACUACCAAUCCCGGUCCCAAGCCCGGAUAAAAGUGGAGGGGGCGG to CCGCCUAACACUACCAAUUCCGGUCCCAAGCCCGGAUAAAAGUGGAGGGGGCGG, the self-cleavage rises from 0.03 to 0.04.

Going from CCGCCUAACACUACCAAGGCCGGUCCCAAGCCCGGAUAAAAGUGGAGGGGGCGG to CCGCCUAACACUACCAAAGCCGGUCCCAAGCCCGGAUAAAAGUGGAGGGGGCGG, the self-cleavage falls from 0.24 to 0.09.

First: CCGCCUAACACUACCAACGCCGGUCCCAAGCCCGGAUAAAAGUGGAGGGGGCGG
Second: CCGCCUAACACUACCAAUGCCGGUCCCAAGCCCGGAUAAAAGUGGAGGGCGCGG
The self-cleavage of the first is higher: 0.1 for the first, 0.06 for the second.

Compared with CCGCCUAACACUACCAAUGCCGGUCCCAAGCCCGGAUAAAAGUGGAGGGUGCGG, CCGCCUAACACUACCAAUGCCGGUCCCAAGCCCGGAUAAAAGUGGAGGGAGCGG is higher in self-cleavage: 0.08 for the first, 0.14 for the second.

Going from CCGCCUAACACUACCAAUGCCCGUCCCAAGCCCGGAUAAAAGUGGAGGGGGCGG to CCGCCUAACACUACCAAUGCCAGUCCCAAGCCCGGAUAAAAGUGGAGGGGGCGG, the self-cleavage rises from 0.03 to 0.07.

Going from CCGCCUAACACUACCAAUGCCUGUCCCAAGCCCGGAUAAAAGUGGAGGGGGCGG to CCGCCUAACACUCCCAAUGCCGAUCCCAAGCCCGGAUAAAAGUGGAGGGGGCGG, the self-cleavage falls from 0.04 to 0.02.

Going from CCGCCUAACACUCCCAAUGCCGUUCCCAAGCCCGGAUAAAAGUGGAGGGGGCGG to CCGCCUAACACUCCCAAUGCCGCUCCCAAGCCCGGAUAAAAGUGGAGGGGGCGG, the self-cleavage falls from 0.02 to 0.01.

Going from CCGCCUAACACUCCCAAUGCCGGUCCCAAGCCCUGAUAAAAGUGGAGGGGGCGG to CCGCCUAACACUCCCAAUGCCGGUCCCAAGCCCCGAUAAAAGUGGAGGGGGCGG, the self-cleavage falls from 0.03 to 0.02.

First: CCGCCUAACACUCCCAAUGCCGGUCCCAAGCCCAGAUAAAAGUGGAGGGGGCGG
Second: CCGCCUAACACUCCCAAUGCCGGUCCCAAGCCCGAAUAAAAGUGGAGGGGGCGG
The self-cleavage of the first is higher: 0.04 for the first, 0.02 for the second.

First: CCGCCUAACACUCCCAAUGCCGGUCCCAAGCCCGUAUAAAAGUGGAGGGGGCGG
Second: CCGCCUAACACUCCCAAUGCCGGUCCCAAGCCCGCAUAAAAGUGGAGGGGGCGG
The self-cleavage of the first is higher: 0.04 for the first, 0.02 for the second.

Going from CCGCCUAACACUACCAAUGCCGGUCCCAAGCCCGGAUAAAAGUGGAGGGGGCGG to CCGCCUAACACUCCCAAUGCCGGUCCCAAGCCCGGAUAAAAGUGGAGGGGGCGG, the self-cleavage falls from 0.17 to 0.03.

First: CCGCCUAACACUACCAAUGCCGGUCCCAAGCCCGCAUAAAAGUGGAGGGGGCGG
Second: CCGCCUAACACUACCAAUGCCGGUCCCAAGCCCGAAUAAAAGUGGAGGGGGCGG
The self-cleavage of the first is lower: 0.05 for the first, 0.12 for the second.

Compared with CCGCCUAACACUACCAAUGCCGGUCCCAAGCCCGUAUAAAAGUGGAGGGGGCGG, CCGCCUAACACUACCAAUGCCGGUCCCAAGCCCGGAUAAAAGUGGAAGGGGCGG is lower in self-cleavage: 0.08 for the first, 0.04 for the second.

CCGCCUAACACUACCAAUGCCGGUCCCAAGCCCGGAUAAAAGUGGACGGGGCGG and CCGCCUAACACUACCAAUGCCGGUCCCAAGCCCGGAUAAAAGUGGAUGGGGCGG are the same in self-cleavage: 0.03 for the first, 0.03 for the second.

Going from CCGCCUAACACUACCAAUGCCGGUCCCAAGCCCGGAUAAAAUUGGAGGGGGCGG to CCGCCUAACACUACCAAUGCCGGUCCCAAGCCCGGAUAAAAAUGGAGGGGGCGG, the self-cleavage rises from 0.02 to 0.05.

In the case of CCGCCUAACACUACCAAUGCCGGUCCCAAGCCCGGAUAAAACUGGAGGGGGCGG, the self-cleavage is reported as 0.04.

From the RNAGym collection of RNA variant scans (doi:10.1002/anie.201605470)
